Results reported in PMC5002266 (Nuclear medicine and biology, 2016).

How the values were obtained:
[1] = Biodistribution of 99mTc radiotracer in tumor-bearing mice; assay type: in vivo, BALB/c nude mice; settings: female, BALB/c nude, mouse, iv, 0.1 MBq, total radioactivity
In short: (§1)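 Female BALB/c nude mice (4–5 weeks, 16–20 g) carried U87MG cells (5 × 10^6, s.c. shoulder flank) and were used at a tumor volume of ~400 mm3 (~10 days). Each received ~0.1 MBq of 99mTc tracer (~2 ng HYNIC conjugate) in saline by tail vein. Five animals were killed per time point (5, 30, 60, 120 min p.i.). Organs were weighed and γ-counted as %ID/g, and tumor-to-background ratios were reported as mean ± SD.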

[2] = feces at 2 h p.i.; ref [14]; cited from earlier work
[3] = test system: BALB/c nude mice bearing U87MG human glioma xenografts; experiment: Biodistribution of 99mTc radiotracer in tumor-bearing mice; assay type: in vivo; settings: BALB/c nude mice with U87MG xenografts, mean ± SD, n = 5
In short: as §1

Metabolism = assay type: in vivo; settings: athymic nude mice (n = 3); ~10 MBq tail vein; feces at 2 h p.i.; radio-HPLC
In short: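 Athymic nude mice (n = 3) received ~10 MBq tracer i.v. Feces collected at 120 min p.i. were counted, suspended in 20% aqueous acetonitrile, vortexed ~5 min and centrifuged at 8,000 rpm. The supernatant was counted, filtered at 0.20 µm and run on radio-HPLC (C8, 1 mL/min; 25 mM NH4OAc pH 6.8/acetonitrile, isocratic 5 min then gradient to 60% acetonitrile at 20 min).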

integrin αvβ3 = experiment: Monitoring αvβ3 expression by SPECT/CT in three tumor models; assay type: in vivo, athymic nu/nu mice; settings: SPECT/CT of tumor-bearing athymic nude mice, ~50 MBq
In short: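 Female athymic nu/nu mice (4–5 weeks) received 5 × 10^6 cells in 0.1 mL saline: U87MG and PC-3 into shoulder flanks, MDA-MB-435 into breast fat pads. At tumor sizes of 0.1–0.5 g, they were given tracer i.v. and imaged on a multi-pinhole (1.0 mm) SPECT/CT at 60 min p.i. under ~3.0% isoflurane. Tumor ROIs came from CT, and activity was converted via a γ-counter-calibrated standard curve to %ID/g, assuming ~1 g/cm3.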

For N=C(N)NCCC[C@@H]1NC(=O)[C@H](CCCCNC(=O)CCOCCOCCOCCOCCNC(=O)CC[C@H](NC(=O)CCOCCOCCOCCOCCNC(=O)c2ccc(NN)nc2)C(=O)NCCOCCOCCOCCOCCC(=O)NCCCC[C@@H]2NC(=O)[C@@H](Cc3ccccc3)NC(=O)[C@H](CC(=O)O)NC(=O)CNC(=O)[C@H](CCCNC(=N)N)NC2=O)NC(=O)[C@@H](Cc2ccccc2)NC(=O)[C@H](CC(=O)O)NC(=O)CNC1=O [^99mTc-3P-RGD2, [^99mTc(HYNIC-3P-RGD2)(tricine)(TPPTS)], metal not drawn], the tissue uptake at 2 h ([1]; blood) was 0.32 ± 0.06 %ID/g, the tissue uptake at 0.5 h ([1]; brain) was 0.41 ± 0.17 %ID/g and the tissue uptake at 1 h ([1]; brain) was 0.41 ± 0.05 %ID/g. For the same compound, the tissue uptake at 2 h ([1]; brain) was 0.23 ± 0.09 %ID/g, the tissue uptake at 1 h ([1]; eyes) was 2.57 ± 0.59 %ID/g and the tissue uptake at 2 h ([1]; eyes) was 2.12 ± 0.86 %ID/g. For the same compound, the tissue uptake at 0.5 h ([1]; heart) was 3.48 ± 0.45 %ID/g, the tissue uptake at 1 h ([1]; heart) was 3.13 ± 0.44 %ID/g and the tissue uptake at 2 h ([1]; heart) was 2.07 ± 0.75 %ID/g. The tissue uptake at 0.5 h ([1]; intestine) was 4.24 ± 1.54 %ID/g, the tissue uptake at 1 h ([1]; intestine) was 5.45 ± 1.47 %ID/g and the tissue uptake at 2 h ([1]; intestine) was 3.37 ± 1.32 %ID/g. The tissue uptake at 0.5 h ([1]; kidneys) was 32.9 ± 2.94 %ID/g, the tissue uptake at 1 h ([1]; kidneys) was 24.6 ± 3.59 %ID/g and the tissue uptake at 2 h ([1]; kidneys) was 19.1 ± 2.6 %ID/g. It also gave a tissue uptake at 0.5 h ([1]; liver) of 5.82 ± 0.79 %ID/g, a tissue uptake at 1 h ([1]; liver) of 4.83 ± 0.6 %ID/g and a tissue uptake at 2 h ([1]; liver) of 4.52 ± 0.76 %ID/g. For the same compound, the tissue uptake at 0.5 h ([1]; lungs) was 4.24 ± 0.87 %ID/g, the tissue uptake at 1 h ([1]; lungs) was 3.5 ± 1.01 %ID/g and the tissue uptake at 2 h ([1]; lungs) was 2.39 ± 0.71 %ID/g. For the same compound, the tissue uptake at 0.5 h ([1]; muscle) was 2.25 ± 0.48 %ID/g, the tissue uptake at 1 h ([1]; muscle) was 1.5 ± 0.49 %ID/g and the tissue uptake at 2 h ([1]; muscle) was 1.23 ± 0.21 %ID/g. The tissue uptake at 0.5 h ([1]; spleen) was 5.03 ± 0.45 %ID/g, the tissue uptake at 1 h ([1]; spleen) was 4.02 ± 0.7 %ID/g and the tissue uptake at 2 h ([1]; spleen) was 3.8 ± 0.5 %ID/g. It also gave a tissue to tissue ratio at 0.5 h ([1]; tumor / blood) of 4.33 ± 0.12, a tissue to tissue ratio at 1 h ([1]; tumor / blood) of 5.86 ± 2.21 and a tissue to tissue ratio at 2 h ([1]; tumor / blood) of 12 ± 3.62. For the same compound, the tissue to tissue ratio at 0.5 h ([1]; tumor / liver) was 1.16 ± 0.54, the tissue to tissue ratio at 1 h ([1]; tumor / liver) was 1.1 ± 0.54 and the tissue to tissue ratio at 2 h ([1]; tumor / liver) was 0.84 ± 0.1. The tissue to tissue ratio at 0.5 h ([1]; tumor / lung) was 1.52 ± 0.74, the tissue to tissue ratio at 1 h ([1]; tumor / lung) was 1.33 ± 0.52 and the tissue to tissue ratio at 2 h ([1]; tumor / lung) was 1.74 ± 0.63. For the same compound, the tissue to tissue ratio at 0.5 h ([1]; tumor / muscle) was 1.85 ± 1.38, the tissue to tissue ratio at 1 h ([1]; tumor / muscle) was 2.25 ± 1.56 and the tissue to tissue ratio at 2 h ([1]; tumor / muscle) was 3.09 ± 0.4. For the same compound, the tissue uptake at 0.5 h ([1]; tumor) was 6.77 ± 1.3 %ID/g, the tissue uptake at 1 h ([1]; tumor) was 4.62 ± 0.57 %ID/g and the tissue uptake at 2 h ([1]; tumor) was 3.93 ± 0.63 %ID/g. The tissue uptake at 0.5 h ([1]; whole blood) was 1.54 ± 0.14 %ID/g, the tissue uptake at 1 h ([1]; whole blood) was 0.87 ± 0.1 %ID/g and the “Radiotracer remaining intact in the feces samples” value [2] was 70%.
Compound “[^99mTc(HYNIC-4P-RGD3)(tricine)(TPPTS)] (head to tail) [^99mTc-4P-RGD3]” has a Tumor/Blood ratio ([3]; 5 min p.i.) of 1.23 ± 0.34, a Tumor/Liver ratio ([3]; 5 min p.i.) of 0.55 ± 0.16 and a Tumor/Lung ratio ([3]; 5 min p.i.) of 0.69 ± 0.15. It also gave a Tumor/Muscle ratio ([3]; 5 min p.i.) of 1.80 ± 0.48, a Tumor/Blood ratio ([3]; 30 min p.i.) of 3.69 ± 0.48 and a Tumor/Liver ratio ([3]; 30 min p.i.) of 0.79 ± 0.11. It also gave a Tumor/Lung ratio ([3]; 30 min p.i.) of 1.07 ± 0.13, a Tumor/Muscle ratio ([3]; 30 min p.i.) of 2.29 ± 0.34 and a Tumor/Blood ratio ([3]; 60 min p.i.) of 6.21 ± 2.34. It also gave a Tumor/Liver ratio ([3]; 60 min p.i.) of 0.87 ± 0.25, a Tumor/Lung ratio ([3]; 60 min p.i.) of 1.08 ± 0.25 and a Tumor/Muscle ratio ([3]; 60 min p.i.) of 1.78 ± 0.69. It also gave a Tumor/Blood ratio ([3]; 120 min p.i.) of 8.21 ± 1.71, a Tumor/Liver ratio ([3]; 120 min p.i.) of 0.70 ± 0.19 and a Tumor/Lung ratio ([3]; 120 min p.i.) of 1.45 ± 0.22. For the same compound, the Tumor/Muscle ratio ([3]; 120 min p.i.) was 2.79 ± 0.55, the “Radiotracer remaining intact in the feces sample” value (Metabolism) was “More than 95%” and the “Ranking order of tumor uptake values among tumor models” value (integrin αvβ3) was “U87MG > MDA-MB-435 >> PC-3”.
